Compound activity as filed in PubChem BioAssay.
Compounds with a hit are over-represented: about 1.9% of the library has one in this group of screens.
LMPTP block: LMPTP (human) inhibition. P24666. recombinant LMPTP-A, OMFP fluorogenic substrate, fluorescence intensity. inhibition, % at 20 µM. 360,000 tested, 0.22% active;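 active = compounds that cut the enzyme signal by at least half of the control window in the single-dose screen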;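 also: plate controls were DMSO wells with enzyme plus substrate for no effect and substrate without enzyme for full effect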
Target sequence (P24666 whole entry, looked up): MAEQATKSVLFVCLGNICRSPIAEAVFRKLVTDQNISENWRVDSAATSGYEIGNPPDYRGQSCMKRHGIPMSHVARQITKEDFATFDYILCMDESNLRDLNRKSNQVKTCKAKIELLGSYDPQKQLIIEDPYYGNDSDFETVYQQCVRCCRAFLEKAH
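Material: LMPTP-A; amount: 0.625 nM enzyme; doses: single 20 µM dose; times: reaction 50 min, room temperature, dark; technique: fluorescence intensity of OMFP turnover product; benchmarks: no-enzyme and uninhibited controls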
PP1 inh: counter-screen for PP5 inhibitors: inhibitors of human PP1-alpha. P62136. purified PP1alpha, OMFP fluorescence. inhibition, % at 6.7 µM. 320,000 tested, 0.9% active. AID 2235;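 active = inhibition above the mean inhibition of all tested compounds plus 3 SD, computed separately for each screening campaign, cut at about 15% in these data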
Target sequence (P62136 whole entry, looked up): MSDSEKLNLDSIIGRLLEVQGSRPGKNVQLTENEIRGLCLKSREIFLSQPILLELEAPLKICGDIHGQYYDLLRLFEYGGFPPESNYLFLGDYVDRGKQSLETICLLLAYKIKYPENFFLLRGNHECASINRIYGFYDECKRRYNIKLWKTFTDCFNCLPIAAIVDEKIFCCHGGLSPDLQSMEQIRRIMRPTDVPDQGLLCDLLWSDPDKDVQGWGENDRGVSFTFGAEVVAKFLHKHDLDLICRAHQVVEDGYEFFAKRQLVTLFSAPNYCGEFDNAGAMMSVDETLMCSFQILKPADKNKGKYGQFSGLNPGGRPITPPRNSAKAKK
STEP block: STEP (human) phosphatase inhibition; P54829; recombinant STEP, OMFP fluorogenic substrate, fluorescence; inhibition, % at 20 µM; 360,000 tested, 0.25% active; AID 588621;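 active = inhibition at 20 µM, scaled per plate between control wells, above about 37%, limit read from the data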;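 also: 0% = DMSO with enzyme and substrate and 100% = substrate only without enzyme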
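material = STEP tyrosine phosphatase | reagent = fluorogenic phosphatase substrate OMFP at 25 µM final | doses = single compound dose of 20 µM, 1% DMSO final | schedule = 20 min reaction, room temperature, in the dark | measured by = fluorescence, 480/540 nm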
Scp-1 inhibitor: blocks human Scp-1 phosphatase activity; inhibition, % at 20 µM; 340,000 tested, 0.88% active; Recombinant Scp1, phosphopeptide, malachite green phosphate absorbance; AID 493091;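 active = inhibition above about 50% at 20 µM, limit read from the data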;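 also: plate controls were DMSO wells with enzyme for no effect and wells lacking enzyme for full effect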
Target sequence (Q9GZU7 76-261 limits assumed): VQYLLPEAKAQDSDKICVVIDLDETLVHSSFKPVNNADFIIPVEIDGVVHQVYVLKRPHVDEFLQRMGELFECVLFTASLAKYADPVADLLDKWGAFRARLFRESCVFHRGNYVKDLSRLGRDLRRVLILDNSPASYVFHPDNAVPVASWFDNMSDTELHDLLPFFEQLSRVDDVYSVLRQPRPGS
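Material – SCP-1 phosphatase catalytic domain, residues 76-261 · Buffer or medium – Acidic Tris acetate buffer with magnesium and detergent · Also added – Phospho 17-mer peptide substrate · Compound – single 20 µM dose, 1% DMSO · Times – 45 min room-temperature reaction, 5 min colour, 30 min stabiliser · Technique – Phosphate-binding colour reagent, absorbance read at 630 nm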
PP5 primary: blocks human protein phosphatase 5 activity; P53041; inhibition, % at 6.7 µM; 320,000 tested, 0.18% active; purified PP5c, OMFP substrate fluorescence;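 active = inhibition above the campaign's mean inhibition across all tested compounds plus 3 SD, cut at about 9.5% in these data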;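 also: 0% = DMSO only and 100% = 100 µM cantharidin control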
Numbers without * were called inactive; x = no result given.

SMILES | LMPTP block | PP1 inh | STEP block | Scp-1 inhibitor | PP5 primary
CCOc1ccccc1/C=N/NC(=O)c1cccc(S(=O)(=O)N(CC)CC)c1 | 0.1 | 1.1 | 3.0 | -6.5 | -0.8
CCOc1ccccc1N1Cc2cc(C)c(C)cc2C1 | 2.5 | 15.3* | -0.1 | -3.9 | 2.9
Cc1c(C(=O)NNC(=O)Nc2ccc([N+](=O)[O-])cc2)oc2ccccc12 | 6.2 | 15.1 | -1.7 | -1.8 | 1.6
C[C@H]1CN([C@@H](C)CO)C(=O)Cc2cc(NC(=O)Cc3cn(C)c4ccccc34)ccc2O[C@@H]1CN(C)S(=O)(=O)c1cn(C)cn1 | -2.1 | x | 0.3 | -1.9 | x
Cc1ccccc1C(=O)Nc1nnc(CC(=O)N/N=C/c2ccco2)s1 | 0.5 | -4.6 | 0.9 | -0.7 | -0.5
CN(CCO)C(=O)c1nc[nH]c1C(=O)N1CCN(C(=O)OC(C)(C)C)CC1 | -1.9 | x | -1.5 | x | x
CC1CCN(c2ccc(NC(=O)c3cccnc3)cc2)CC1 | -1.7 | -4.8 | -0.8 | 4.5 | -0.2
c1ccc(C(Cc2nc(-c3ccccn3)no2)c2ccccc2)cc1 | -1.2 | 0.2 | -4.6 | 17.3 | 3.3
CCOC(=O)C1Nc2ccc(C(=O)O)cc2C2C=CCC12 (stereo not drawn) | 1.6 | 33.9* | 42.2* | 35.5 | -1.1
COc1ccc(O[C@H]2C=C[C@@H](c3ccccc3)O[C@@H]2CO/N=C(\C)CCN2CCc3nc(-c4ccccc4)c(-c4ccccc4)cc3C2)cc1 | x | 19.4* | x | x | 1.7
CN1CCc2c(sc3nc(SCC(N)=O)n(-c4ccc(Cl)cc4)c(=O)c23)C1 | 15.8 | 5.3 | -2.1 | 2.0 | 1.1
O=C(O)c1ccc(S(=O)(=O)N(Cc2ccccc2)Cc2ccccc2)cc1 | -1.0 | -2.5 | 1.3 | -6.8 | -2.9
CC(Nc1nc(-c2ccccc2)nc2ccccc12)c1ccccc1 (stereo not drawn) | 52.0* | 1.6 | -2.9 | 0.3 | 5.6
COc1ccccc1/C=C(/CC(=O)NCc1ccc(F)cc1)c1nc2ccccc2s1 | 7.3 | 15.5* | 7.7 | -10.7 | -4.4
CCCOc1ccc(C(=O)NC(=S)N2CCN(c3ncc4c(=O)c(C(=O)O)cn(CC)c4n3)CC2)cc1 | 70.0* | x | 7.4 | x | x
CC(C)(C)OC(=O)COc1cc(OCC(=O)OC(C)(C)C)c2c(=O)cc(-c3ccccc3)oc2c1 | 15.1 | 16.6* | 6.2 | -1.3 | 7.4
O=C1c2cccc3c([N+](=O)[O-])ccc(c23)C(=O)N1O | 22.2 | 9.1 | 10.4 | 83.0* | 0.7
COc1ccc(-c2coc3cc(OC(C)=O)ccc3c2=S)cc1 | 1.5 | x | 1.9 | -7.7 | x
O=C(Nc1cccc(S(=O)(=O)NC2=NCCCCC2)c1)c1cc(-c2ccco2)nc2ccccc12 | 35.0 | 17.1* | 0.1 | 90.2* | -0.7
Fc1cccc(Cl)c1CNc1ccc(N2CCCC2)cc1 | 7.9 | 16.9* | 6.1 | -5.0 | 2.9
O=C(Cn1nc(Cl)nc1Cl)c1ccccc1 | -1.5 | -1.3 | -2.8 | -9.6 | -6.6
O=C(CCCN1C(=O)/C(=C/c2ccco2)SC1=S)Nc1ccccc1C(=O)O | 19.1 | 7.2 | 47.6* | 69.2* | -3.1
N#C/C(=C(/O)c1ccc(-c2cccc([N+](=O)[O-])c2)o1)c1nc2ccccc2s1 | 52.3* | x | 11.8 | 88.8* | x
O=C(NC1CCCC1)c1sc(=S)n2c1[nH]c(=O)c1ccccc12 | 0.4 | 1.8 | 18.7 | 57.5* | -0.6
CC[n+]1c(/C=C/c2ccc(OC(C)=O)c(OC)c2)ccc2ccccc21 | 0.8 | x | -1.2 | 55.0* | x
SMILES | LMPTP block | PP1 inh | STEP block | Scp-1 inhibitor | PP5 primary
N#Cc1c(-c2ccccc2)cc(-c2cccs2)nc1SCC(=O)O | 0.4 | 7.8 | 5.0 | 3.6 | -0.6
COc1cccc(CNS(=O)(=O)c2ccc3c(c2)N(C(C)=O)CCO3)c1 | 9.0 | 1.1 | 42.3* | 23.7 | 1.0
Nc1ccc(Cc2ccc(N)c(O)c2)cc1O | 49.6* | x | 0.4 | -9.3 | x
CC(Nc1nc(-c2ccccc2O)nc2ccccc12)c1ccccc1 (stereo not drawn) | 5.9 | 0.9 | 0.7 | 9.7 | 3.1
CC(C)(C)OC(=O)C[C@@H]1C/C=C\C[C@@H](CC(=O)N[C@H](CO)Cc2ccccc2)C(=O)N2CCC[C@@H]2COC1=O | 1.5 | x | 3.6 | -11.3 | x
COc1ccc(C2CC(=O)N(C)c3ccccc3S2)cc1 (stereo not drawn) | -0.4 | 0.8 | 2.2 | -8.9 | 0.1
CCOC(=O)C1CCN(C(=O)CN(c2ccc(Cl)c(C(F)(F)F)c2)S(C)(=O)=O)CC1 | -0.8 | -0.3 | -1.4 | -20.2 | 0.7
O=C(OCc1cccc2ccccc12)C1CC(=O)N(c2ccccc2)C1 (stereo not drawn) | 0.4 | 0.4 | 1.9 | -20.0 | 2.7
COc1ccc(/C=C2\C(=O)NC(=S)N2C(=O)c2ccc(C)cc2)cc1 | 4.1 | 15.7* | 4.9 | 9.2 | 0.3
CC[n+]1c(/C=C/c2ccc(OC)c(OC)c2)ccc2ccccc21 | -0.6 | -2.7 | -0.5 | 22.6 | 4.4
CC(=O)N1CCN(S(=O)(=O)c2ccc(S(=O)(=O)NCC(C)C)cc2)CC1 | -0.8 | 15.9* | -1.4 | 26.3 | -5.2
O=C(O)c1cc(-c2ccccc2Cl)n(-c2ccccc2)n1 | -1.8 | 3.4 | -4.2 | -12.1 | -0.8
Oc1ccc(Nc2nc3ccccc3nc2Nc2ccc(O)cc2)cc1 | 3.5 | 1.9 | -3.1 | 60.3* | 5.8
N=c1c2c(-c3ccccc3)c(-c3ccccc3)n(Cc3ccco3)c2ncn1Cc1ccco1 | 4.8 | 16.4* | 7.1 | 8.5 | 2.5
O=C1C(=Cc2cn(-c3ccccc3)nc2-c2ccc(OCc3ccc(Cl)cc3)cc2)SC(=S)N1CCS(=O)(=O)O | 93.7* | x | 8.1 | x | x
CCOc1ccc2c(ccc(/C=C/c3cc(C)c4cccnc4c3O)[n+]2C)c1 | 75.8* | x | 8.8 | 51.7* | x
CNC(=O)COC(=O)c1cc(-c2ccco2)nc2ccccc12 | 12.3 | 5.1 | 3.8 | 75.7* | -2.7
O=C(O)CCCCCN1C(=O)/C(=C\c2cn(-c3ccccc3)nc2-c2cccs2)SC1=S | 5.0 | 1.0 | 1.9 | 66.0* | 1.6
CCOC(=O)[C@]12CCC=C1N(Cc1ccc(Cl)cc1Cl)C(=O)[C@H](CC(=O)N1CCCC1)C2 | -0.2 | x | x | x | x
O=C(CCN1C(=O)/C(=C/c2ccco2)SC1=S)Nc1ccc(O)cc1C(=O)O | 7.1 | x | 35.3 | 63.7* | x
COc1ccc2nc(N3C(=O)C(O)=C(C(=O)c4ccco4)C3c3ccc(C)o3)sc2c1 (stereo not drawn) | 10.4 | x | 5.2 | -5.8 | x
C=CC(=O)Nc1cccc(Oc2ccnc3[nH]ccc23)c1 | 19.2 | x | 54.2* | 9.3 | x
O=C(CN1C(=O)/C(=C\c2ccco2)SC1=S)Nc1ccc(O)cc1C(=O)O | 43.9 | 1.3 | 79.5* | 56.6* | -2.0
O=C(NCCC1=CCCCC1)c1c(O)nc2sccn2c1=O | 7.7 | 7.9 | 4.0 | -9.6 | 0.4
